Hep lipid drop: hepatic lipid droplet formation modulation | inhibition, % at 6.5 µM | 0.4% of 240,000 active | AID 1656 | AML12 mouse hepatocytes, oleate lipid droplets, BODIPY imaging;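 active = lipid droplet intensity inhibited by at least 50%, with more than 500 cells counted; inconclusive = wells with under 300 cells, treated as cytotoxic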
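Material – mouse AML12 hepatocyte cell line, fixed after treatment · Compound dosing – one dose, 6.5 µM compound · Times – compound with oleate, overnight · Measured by – Image-based BODIPY and DAPI two-channel analysis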
procasp3 activ: procaspase-3 (human) activation. recombinant procaspase-3 D3A, Ac-DEVD-pNA absorbance 405 nm. 0.11% of 330,000 active. P42574. activation, % at 8.5 µM;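 active = activation above the mean of all tested compounds plus 3 SD, cut at about 21% in these data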;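 note: 0% = DMSO alone and 100% = DMSO wells spiked with extra 5 µM PC-3 D3A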
Target sequence (P42574 whole entry D9A/D28A/D175A): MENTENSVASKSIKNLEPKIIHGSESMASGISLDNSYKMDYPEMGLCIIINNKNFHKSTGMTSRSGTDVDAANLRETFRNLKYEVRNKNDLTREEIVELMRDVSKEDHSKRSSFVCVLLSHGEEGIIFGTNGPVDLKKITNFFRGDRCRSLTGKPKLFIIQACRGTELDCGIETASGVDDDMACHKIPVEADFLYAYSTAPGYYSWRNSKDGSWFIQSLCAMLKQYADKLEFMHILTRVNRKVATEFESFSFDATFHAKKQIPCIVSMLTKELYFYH
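assay system = Procaspase-3 D3A mutant | signal = absorbance at 405 nm, 0 and 120 min | times = 1 h preincubation plus 2 h reaction at 25 °C | repeats = single replicate | read-out = % activation between DMSO and enzyme-spiked controls | medium = Zinc-free HEPES saline buffer with Triton X-100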
Rce1 inhib: inhibitors of yeast Ras-converting enzyme. 0.27% of 290,000 active. yeast membranes, quenched prenylated peptide cleavage fluorescence. calls only. AID 2563. Q03530;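 active = fall in fluorescence gain of 50% or more versus controls, with final raw signal at or below 3038400; inconclusive = same 50% fall but final raw signal above 3038400; inactive = fall in fluorescence gain under 50%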;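 note: plate controls were neutral control wells for no effect and wells lacking membranes for full effect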
procasp7 counter: activates human procaspase-7, counter-screen for procaspase-3 activators; P55210; recombinant procaspase-7, Ac-DEVD-pNA absorbance 405 nm; D23A/D198A/D206A triple mutant, cannot self-cleave; scale: DMSO 0, 5 µM enzyme 100; activation, % at 8.5 µM; 0.093% of 330,000 active;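 active = percent activation above the screen-wide mean plus 3 SD, cut at about 25% in these data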
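Replicates: singlicate. Assay system: Procaspase-7 triple mutant (PC-7 D3A). Signal: 405 nm absorbance of p-nitroaniline. Times: 1 h preincubation, 2 h reaction. Buffer or medium: Zinc-free HEPES pH 7.4 with 300 mM NaCl, 0.01% Triton X-100. Also added: DEVD-pNA substrate. Benchmarks: DMSO wells as 0%, DMSO with 5 µM added PC-7 as 100%.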
pCIP destab: lowers stability of the mouse p/CIP coactivator protein | F442A p/CIP-EGFP cells, EGFP fluorescence, 16 h | decrease of EGFP signal, % at 10 µM | Q05BA5 | 0.01% of 290,000 active;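 active = EGFP signal decrease of at least 30% at 10 µM or well 3 SD below plate mean, unless failing retest; inactive = the rest, including hits failing retest or dose response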
GAA850 FXN act: frataxin GAA850 promoter activation | HEK293 lucGAA850 FXN promoter luciferase reporter, 24 h; percent of 10 µM SAHA response | activation, % at 6 µM | 0.56% of 360,000 active;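 active = activation above the average of all compounds screened plus 3 SD, cutoff fixed separately per campaign, cut at about 7.5% in these data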;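 note: 0% = DMSO wells and 100% = 10 µM SAHA wells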
GAA30 counter: GAA30 FXN promoter activation counter-screen | shares compounds with GAA850 FXN act | HEK293 lucGAA30 FXN promoter luciferase, 24 h; DMSO = 0%, 5 µM ipriflavone = 100% | 66% of 1,900 active | activation, % at 6 µM;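 active = mean activation above the mean of solvent-only control wells plus 3 SD, cut at about 22% in these data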;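 note: counterscreen of GAA850 promoter hits where activity marks nonselective or luminescence artifacts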
GAA850 confirm: confirmation of GAA850 frataxin (FXN) promoter activators; 86% of 1,900 active; AID 588351; activation, % at 6 µM; shares compounds with GAA850 FXN act; HEK293 lucGAA850 FXN promoter luciferase reporter, 24 h; 100% = activation by SAHA;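 active = mean activation above a set limit taken from the primary screen, cut at about 8% in these data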;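 note: 0% = DMSO wells and 100% = 10 µM SAHA wells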
An asterisk follows results filed as active; i = inactive; ? = inconclusive; / = no result given. Hits are enriched below; roughly 1.2% of the tested compounds scored in any of these assays.

SMILES	Hep lipid drop	procasp3 activ	Rce1 inhib	procasp7 counter	pCIP destab	GAA850 FXN act	GAA30 counter	GAA850 confirm
Nc1ccccc1Nc1cc(-c2ccccc2)nn1-c1ccccc1	10	-5	i	-1	-31	1	/	/
Cc1cccc(Cc2ncc(C(F)(F)F)cc2Cl)c1	/	5	i	13	3	1	/	/
COc1ccccc1NC(=O)c1sc2ncn(CC(=O)Nc3ccccc3)c(=O)c2c1C	14	1	i	-3	5	13*	-4	0
COc1cc(/C=C(/C#N)c2nc3ccccc3[nH]2)ccc1OCC(=O)Nc1ccccc1C	/	5	/	2	2	-13	/	/
CCOC(=O)N1CCN(C(=O)c2ccc(NS(C)(=O)=O)cc2)CC1	25	-1	i	-6	13	9.4*	27*	17*
COc1ccc(C2=Nn3c(nnc3-c3ccccc3)SC2)cc1OC	7	-5	i	-2	-8	9.5*	22*	18*
S=c1[nH]nc(-c2ccco2)n1/N=C/C(Cl)=C/c1ccccc1	0	-4	i	-6	-1	8.0*	78*	32*
CCCCNC(=O)C1(C)CCN1C(=O)Cc1cccc2ccccc12 (centres undefined)	/	/	/	/	/	1	/	/
CC(=O)N/C(=C\c1ccccc1)C(=O)OCC(=O)NC(=O)c1ccccc1	/	6	i	0	/	1	/	/
Cc1cc(C)c2c(N)c3cccc(C)c3nc2n1	-185	-6	i	-1	-3	8.0*	12	143*
Cc1ccc2nc(/C=C/c3cccc(F)c3)ccc2c1	-2	-2	i	-8	-2	9.5*	101*	30*
COc1ccc(NC(=O)Cn2ncc(Cl)c(Cl)c2=O)cc1S(=O)(=O)N1CCOCC1	2	5	i	8	-1	7.8*	-27	16*
Cc1c(CN(C)C)c2c(n1C)C(=O)c1ccc(Br)cc1-2	/	7	i	-9	0	11*	20	18*
Cc1ccc(NN2C(=O)C=C(c3ccc(Cl)cc3)C2=O)cc1	12	-12	i	-26	-2	9.5*	-6	18*
COc1ccc2c(c1OC)C(=O)N(c1nccs1)C2	/	-6	i	5	0	5	/	/
C#Cc1cccc(Nc2nc(NCc3ccccc3)nc3ccsc23)c1	/	/	/	/	/	3	/	/
Cc1cc2oc(=O)cc(CN(C)Cc3cccc(F)c3)c2cc1C	-7	-3	i	0	-6	4	/	/
Cn1cccc1C(=O)NC(=O)COC(=O)c1ccc(S(C)(=O)=O)c([N+](=O)[O-])c1	/	6	/	-4	/	7	/	/
O=C(Cn1ncc(Cl)c(Cl)c1=O)c1ccc2c(c1)OCCO2	/	-9	/	3	/	8.6*	8	18*
COc1ccccc1/C=N/Nc1nncc2ccccc12	27	0	i	0	0	8.2*	104*	36*
CC(C)Oc1cccc(-c2cc(C(=O)NN3CCOCC3)c3ccccc3n2)c1	-4	3	i	-6	-12	0	/	/
O=C(Nc1ccccc1C(=O)NC(Cc1ccccc1)C(=O)NC1CCCCC1)c1ccccc1 (centres undefined)	-8	4	i	-3	-4	7.7*	15	6
Cc1cc(C)cc(NC(=O)/C=C/c2ccc([N+](=O)[O-])s2)c1	-13	-1	i	1	-19	8.7*	-29	18*
NNC(=O)c1cccc(COc2ccc3c(c2)CCC3)c1	32	3	i	13	-15	9.2*	125*	42*

Compound activity from PubChem.
